From PubChem BioAssay
Compounds with a hit are over-represented: about 2.9% of the library has one in this group of screens.
E-selectin induc = E-selectin induction in HUVECs, primary screen, imaging, HUVEC, immunofluorescence imaging, single point; normalized: neutral wells 0, TNF-alpha wells 100; activation, % at 7.58 µM; P16581; 260,000 compounds, 0.37% hits; AID 686992, 2013;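 active = mean E-selectin-positive cell signal at least 10% of the positive control, reached in at least 60% of replicates, without over 20% cell loss; inconclusive = no rule given, readout overlaps actives, possibly toxicity-flagged; inactive = the rest, including those meeting only one limit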
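Read-out basis: % PE-positive cells; Test system: HUVEC primary endothelial cells; Technique: immunofluorescence imaging; Dosing: single-point compound dose.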
DENV2 CPE = inhibitors of DENV2 cytopathic effect, primary screen, cell-based, plate reader, single concentration. DENV2-infected cells, cytopathic effect rescue. CPE inhibition, % at 9.99 µM. 350,000 compounds, 1.7% hits. AID 651640, 2012; in the data active = CPE inhibition above about 20%, passing the limit was not always enough; inconclusive = no clear call, values can overlap the other calls; tested in BHK-21 cells
SIRT5 block = SIRT5 desuccinylase inhibitors, primary screen, biochemical, fluorescence imaging, single point, set 5; Purified SirT5, succinyl-peptide AMC, trypsin-coupled fluorescence; inhibition, % at 15 µM; 330,000 compounds, 1.1% hits; in the data active = inhibition above about 15%; inconclusive = no clear call, values can overlap the other calls
Target sequence (Q9NXA8 whole entry, looked up): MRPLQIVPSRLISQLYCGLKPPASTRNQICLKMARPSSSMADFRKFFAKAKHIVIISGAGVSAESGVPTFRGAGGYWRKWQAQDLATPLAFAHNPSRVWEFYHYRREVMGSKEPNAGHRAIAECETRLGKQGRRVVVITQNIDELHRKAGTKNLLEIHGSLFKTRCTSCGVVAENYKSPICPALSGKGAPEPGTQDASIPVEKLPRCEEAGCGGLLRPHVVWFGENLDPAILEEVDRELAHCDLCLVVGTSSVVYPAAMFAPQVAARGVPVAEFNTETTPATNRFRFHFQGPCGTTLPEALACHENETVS
Numbers stand for hits; - = inactive; ? = inconclusive; . = no result shown; ! = not active in a repeat.

SMILES	E-selectin induc	DENV2 CPE	SIRT5 block
CO[C@H]1CN(C)C(=O)c2ccc(NC(=O)Nc3cc(Cl)cc(Cl)c3)cc2OC[C@H](C)NC[C@H]1C	.	-	-
CC[C@H]1c2[nH]c3ccc(C(C)C)cc3c2[C@@H]2CCN3C(=O)CCC[C@H]1[C@H]23	-	-	-
O=C(COC(=O)c1cc(=O)[nH]c2ccccc12)c1ccc(Br)cc1	.	-	-
O=C(C[C@@H]1CC[C@H]2[C@@H](COC[C@H](O)CN2Cc2cc(F)cc(F)c2)O1)NCc1cccc(F)c1	-	-	-
C=Cc1ccc(Cn2c(C)c(C(=O)NCc3cccc(C(F)(F)F)c3)sc2=O)cc1	.	57.1	.
O=C(C[C@H]1C[C@H]2c3cc(NC(=O)c4ccc5c(c4)OCO5)ccc3O[C@H]2[C@@H](CO)O1)NCC1CC1	-	-	-
O=C1NC(Cc2ccc(O)cc2)c2nc3cc(F)ccc3c(=O)n2-c2ncccc21 (stereo not drawn)	-	-	-
COc1ccc(S(=O)(=O)N(C)C[C@H]2OCCCC[C@@H](C)Oc3ccc(NS(C)(=O)=O)cc3C(=O)N([C@@H](C)CO)C[C@@H]2C)cc1	-	22.4	-
COc1cc(CNC(=O)CCn2nc(C)c3c(C)n(-c4ccccc4)nc3c2=O)cc(OC)c1OC	-	-	-
O=C(C[C@H]1CC[C@@H]2[C@H](COC[C@@H](O)CN2C(=O)c2ccccc2F)O1)N1CCOCC1	-	-	-
C[C@H](CO)N1C[C@H](C)[C@H](CN(C)Cc2ccc(C(=O)Nc3ccccc3N)cc2)Oc2ccc(NC(=O)NC3CCCCC3)cc2C1=O	-	.	.
CC[C@]12c3[nH]c4ccccc4c3CCN1C(=O)C(CC(=O)NCCc1ccccn1)C[C@@H]2C(=O)N1CCN(C(=O)c2ccco2)CC1 (stereo partly drawn)	-	-	-
O=C(NC1CC1)c1cccc2c1C(=O)c1ccc(N3CCC(N4CCCCC4)CC3)cc1S2(=O)=O	-	-	16.8
O=C(O)c1cccc(Cn2c(Cl)c(/C=N/NC(=O)c3cc4ccccc4cc3O)sc2=O)c1	-	.	23.6
O=C(NCc1ccccc1)c1ccc(CS(=O)(=O)Cc2ccccc2F)o1	-	-	-
CCCN1C[C@H](C)[C@H](OC)CN(C)C(=O)c2cc(NS(=O)(=O)c3cn(C)cn3)ccc2OC[C@@H]1C	-	90	-
CN(C)c1ccc(C=Cc2nccc3ccccc23)cc1	-	-	-
C[C@@H]1CCCCO[C@H](CN(C)Cc2ccccc2)[C@@H](C)CN([C@@H](C)CO)C(=O)c2cc(NC(=O)CCCCCC(=O)Nc3ccccc3N)ccc2O1	.	-	-
O=C(CC(C(=O)O)c1c[nH]c2ccccc12)c1ccccc1 (stereo not drawn)	.	-	17
O=C(C[C@@H]1CC[C@@H]2NC[C@H](O)COC[C@H]2O1)NCCc1ccccc1	-	-	-
OC[C@H]1[C@@H](c2ccc(-c3ccc(F)cc3)cc2)[C@@H]2CN(Cc3ccncc3)CCCCN12	-	-	-
O=C(Nc1ccccc1F)N[C@@H]1CC[C@@H](CCNC(=O)C2CCCC2)O[C@H]1CO	-	39	-
Cc1ccc(NC(=S)NC(=O)C2CCCC2)cc1C	-	-	-
COc1cc(SC)ccc1C(=O)Nc1nc(C)cc(C)n1	.	-	-
O=C(O)c1ccc(-n2cccc2/C=C2/NC(=O)N(c3ccccc3)C2=O)cc1	.	-	25
SMILES	E-selectin induc	DENV2 CPE	SIRT5 block
COc1ccc(C2CC(c3cccc(C)c3)n3ncnc3N2)cc1 (stereo not drawn)	-	-	-
COc1ccc(NC(=O)Nc2ccc3c(c2)C(=O)N([C@@H](C)CO)C[C@@H](C)[C@@H](CN(C)S(=O)(=O)c2ccc(Cl)cc2)O3)cc1	-	-	-
O=C(C[C@@H]1CC[C@H]2[C@@H](COC[C@@H](O)CN2C(=O)c2ccccc2)O1)N1CCOCC1	-	-	-
O=C(NCCCn1cccn1)C1CCC(=O)N(Cc2cccc(C(F)(F)F)c2)C1 (stereo not drawn)	.	-	-
CC(NS(C)(=O)=O)C(c1cccs1)N1CCN(c2ccc(F)cc2)CC1 (stereo not drawn)	.	-	-
CO[C@H]1CC[C@H]2CCN(C)C(=O)[C@@H](C)[C@@H](OC)CN(C)C(=O)c3cccc(C#N)c3OC[C@@H]1O2	-	-	-
O=C(Nc1ccccc1F)N1[C@@H]2CNC[C@H]1C2c1ccc(-c2ccccc2)cc1 (stereo partly drawn)	-	-	-
CCCCCCCC(=O)Nc1cc(C(=O)NCc2ccc(C)cc2)ccc1N1CCC2(CC1)CC(c1ccccc1)=NO2	.	27	-
O=C(/C=C/c1cccs1)Nc1ccc([N+](=O)[O-])cc1	-	.	.
NC(=O)C1=C[C@H](c2coc3ccccc3c2=O)C[C@H](OCCCCO)O1	-	-	-
O=[N+]([O-])c1cc([N+](=O)[O-])c(Oc2c(F)cccc2F)cc1NN1CCCCC1	-	-	-
O=C(C1=C[C@H](c2csc3ccccc23)C[C@H](OCCCCO)O1)N1CCN(Cc2ccccc2)CC1	-	-	-
COc1ccc(NC(=O)CN(C)C(=O)c2cc(C)on2)cc1	-	-	-
CC(CN1CCCC1)OC(=O)c1ccc(F)cc1 (stereo not drawn)	.	-	-
C[C@@H]1CN([C@@H](C)CO)C(=O)c2cccc(NC(=O)CCCCCC(=O)Nc3ccccc3N)c2O[C@H]1CN(C)S(=O)(=O)c1cn(C)cn1	105.3	-	.
C[C@@H]1CN([C@H](C)CO)C(=O)c2cccc(N(C)C)c2O[C@H]1CN(C)Cc1ccncc1	-	20.2	-
Clc1nccc(N2CCN(c3ccccc3Cl)CC2)n1	.	-	18
Cc1ccccc1-c1nc2c(s1)CCc1onc(-c3ccc(Cl)cc3)c1-2	-	105	-
Nc1[nH]c(C(=O)c2ccc(Br)cc2)c(-c2c(F)cccc2F)c1C(=O)NCCc1c[nH]c2ccccc12	-	39.3	-
C[C@H](O)C#Cc1ccc2c(c1)O[C@@H](CN(C)Cc1ccc(-c3ccccc3)cc1)[C@@H](C)CN([C@H](C)CO)S2(=O)=O	-	-	23
Nc1nc(SCc2ccccc2)c2ncn(C3OC(CO)C(O)C3O)c2n1 (stereo not drawn)	-	-	.
C[C@@H]1CN([C@H](C)CO)C(=O)Cc2cc(N(C)C)ccc2O[C@H]1CN(C)Cc1ccc(C(=O)O)cc1	-	-	.
C[C@H]1CN([C@@H](C)CO)C(=O)c2cccc(NC(=O)Nc3ccc(F)cc3)c2O[C@@H]1CN(C)C(=O)NC1CCCCC1	68.6	-	-
C[C@H](CO)N1C[C@H](C)[C@H](CN(C)C(=O)c2ccccc2F)Oc2ncc(Br)cc2C1=O	-	-	26.2!
Cc1noc(C)c1NC(=O)Nc1ccc2c(c1)CC(=O)N([C@H](C)CO)C[C@@H](C)[C@@H](CN(C)C)O2	-	-	-
C[C@@H]1CN([C@@H](C)CO)C(=O)c2cc(NS(=O)(=O)c3ccc(Cl)cc3)ccc2O[C@@H](C)CCCCO[C@H]1CN(C)C(=O)CCC(F)(F)F	-	-	-
